What was measured:
Rattus norvegicus [1] = assay: Maximum effect on blood pressure in the conscious Renal hypertensive rat after oral administration of 30 mg/kg; type: functional
How it was run: (§1)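 Male CD albino rats were clipped at four weeks old, and hypertension developed over 3–4 weeks. Rats weighed 280–320 g at cannulation and had chronic aortic cannulae implanted 2–4 days before testing. Only rats with mean aortic pressure above 160 mmHg were used. Dosing was oral in 4% gum acacia (2 mL/kg). One-minute running averages were recorded every 30 min and reported as mean ± SEM, two-tailed p < 0.05.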

[2] = biological target: Angiotensin-converting enzyme (Cavia porcellus); assay: Inhibition of guinea pig serum Angiotensin I converting enzyme
Rattus norvegicus [3] = assay: Base line of mean aortic blood pressure in the conscious Renal hypertensive rat was determined after oral administration of 30 mg/kg; type: functional, Artery
Rattus norvegicus [4] = assay: Change in mean aortic blood pressure expressed in hours after an oral administration of 30 mg/kg in conscious renal hypertensive rats
Rattus norvegicus [5] = assay: Change in mean aortic blood pressure expressed in hours after an oral administration of 3 mg/kg in conscious normotensive rats; type: functional, Artery
Rattus norvegicus [6] = assay: Inhibition of blood pressure increase produced by iv injection of angiotensin I in conscious normotensive rats at a dose of 30 mg/kg; type: functional
Rattus norvegicus [7] = assay: Inhibition of blood pressure increase produced by iv injection of angiotensin I in conscious normotensive rats at a dose of 3 mg/kg; type: functional
Rattus norvegicus [8] = assay: Angiotensin I(AI) response to return to 70% of the pretreatment control response was determined at a dose of 3 mg/kg, iv; type: functional
Rattus norvegicus [9] = assay: Angiotensin I(AI) response to return to 70% of the pretreatment control response was determined at a dose of 30 mg/kg, po; type: functional
Rattus norvegicus [10] = assay: Base line of mean aortic blood pressure in the conscious Renal hypertensive rat was determined after oral administration of 3 mg/kg; type: functional; settings: Artery; how it was run: as §1
Rattus norvegicus [11] = assay: Change in mean aortic blood pressure expressed in hours after an oral administration of 30 mg/kg in conscious renal hypertensive rats; remark: listed apart in the source
Rattus norvegicus [12] = assay: Angiotensin I(AI) response to return to 70% of the pretreatment control response was determined at a dose of 3 mg/kg; type: functional
Rattus norvegicus [13] = assay: Change in mean aortic blood pressure expressed in hours after an oral administration of 3 mg/kg in conscious renal hypertensive rats

With `CCCCCCCC(=O)N[C@@H](Cc1ccccc1)C(=O)CCC(=O)N1CCCC1C(=O)O` (stereo not given in full) the “Mean aortic blood pressure” value (Rattus norvegicus [1]) was 167 mmHg, the I50 [2] was 650 nM and the “Mean aortic blood pressure” value (Rattus norvegicus [3]) was 182 mmHg. For the same compound, the Change (Rattus norvegicus [4]) was -15 mmHg.
`CCCCCC(=O)N[C@@H](Cc1ccccc1)C(=O)CCC(=O)N1CCCC1C(=O)O` (stereo not given in full) was tested, and the “Mean aortic blood pressure” value (Rattus norvegicus [1]) was 191 mmHg, the I50 [2] was 47 nM and the “Mean aortic blood pressure” value (Rattus norvegicus [3]) was 193 mmHg. The Change (Rattus norvegicus [5]) was -2 mmHg.
`CCCCOC(=O)NC(Cc1ccccc1)C(=O)CC(C)C(=O)N1CCCC1C(=O)O` (stereo not given) was tested, and the “Mean aortic blood pressure” value (Rattus norvegicus [1]) was 176 mmHg, the I50 [2] was 29 nM and the “Mean aortic blood pressure” value (Rattus norvegicus [3]) was 188 mmHg. It also gave a Change (Rattus norvegicus [4]) of -12 mmHg.
`CCCCOC(=O)NC(Cc1ccccc1)C(=O)CCC(=O)N1CCCC1C(=O)O` (stereo not given) was tested, and the “Mean aortic blood pressure” value (Rattus norvegicus [1]) was 160 mmHg, the I50 [2] was 210 nM and the “Mean aortic blood pressure” value (Rattus norvegicus [3]) was 175 mmHg. The Change (Rattus norvegicus [4]) was -15 mmHg.
In the case of `C[C@H](CC(=O)[C@@H](Cc1ccccc1)NC(=O)c1ccccc1)C(=O)N1CCC[C@H]1C(=O)O`, the “Mean aortic blood pressure” value (Rattus norvegicus [1]) is reported as 166 mmHg, the “Mean aortic blood pressure” value (Rattus norvegicus [3]) is reported as 188 mmHg and the Change (Rattus norvegicus [5]) is reported as -22 mmHg.
In the case of `C[C@@H](CC(=O)[C@@H](Cc1ccccc1)NC(=O)c1ccccc1)C(=O)N1CCC[C@H]1C(=O)O`, the “Mean aortic blood pressure” value (Rattus norvegicus [1]) is reported as 163 mmHg, the “Mean aortic blood pressure” value (Rattus norvegicus [3]) is reported as 183 mmHg and the Change (Rattus norvegicus [4]) is reported as -20 mmHg.
With `CCCCCCCCCC(=O)N[C@@H](Cc1ccccc1)C(=O)CCC(=O)N1CCCC1C(=O)O` (stereo not given in full) the “Mean aortic blood pressure” value (Rattus norvegicus [1]) was 176 mmHg, the I50 [2] was 6500 nM and the “Mean aortic blood pressure” value (Rattus norvegicus [3]) was 197 mmHg. For the same compound, the Change (Rattus norvegicus [5]) was -21 mmHg.
With `O=C(N[C@@H](Cc1ccccc1)C(=O)CCC(=O)N1CCC[C@H]1C(=O)O)c1ccccc1` the inhibition in vivo at 30 mg/kg (Rattus norvegicus [6]) was 48%, the “Mean aortic blood pressure” value (Rattus norvegicus [3]) was 190 mmHg and the Change (Rattus norvegicus [4]) was -12 mmHg. The inhibition in vivo at 3 mg/kg (Rattus norvegicus [7]) was 57%.
For `C[C@@H](CC(=O)[C@H](Cc1ccccc1)NC(=O)c1ccccc1)C(=O)N1CCC[C@H]1C(=O)O`, the AI recovery time (Rattus norvegicus [8]) was 71 min, the “Mean aortic blood pressure” value (Rattus norvegicus [1]) was 173 mmHg and the inhibition in vivo at 30 mg/kg (Rattus norvegicus [6]) was 71%. The AI recovery time (Rattus norvegicus [9]) was >180 min, the “Mean aortic blood pressure” value (Rattus norvegicus [3]) was 189 mmHg and the Change (Rattus norvegicus [4]) was -16 mmHg. It also gave an inhibition in vivo at 3 mg/kg (Rattus norvegicus [7]) of 74%.
Work on `C[C@H](CC(=O)[C@H](Cc1ccccc1)NC(=O)c1ccccc1)C(=O)N1CCC[C@H]1C(=O)O` yielded a Mean aortic blood pressure at 3 mg/kg (Rattus norvegicus [10]) of 209 mmHg, an AI recovery time (Rattus norvegicus [8]) of 73 min and a Change (Rattus norvegicus [11]) of -38 mmHg. It also gave a Mean aortic blood pressure (Rattus norvegicus [1]) of 159 mmHg, an inhibition in vivo at 30 mg/kg (Rattus norvegicus [6]) of 100% and an AI recovery time (Rattus norvegicus [12]) of 73 min. The AI recovery time (Rattus norvegicus [9]) was 143 min, the Mean aortic blood pressure (Rattus norvegicus [3]) was 197 mmHg and the Change (Rattus norvegicus [13]) was -40 mmHg. For the same compound, the inhibition in vivo at 3 mg/kg (Rattus norvegicus [7]) was 100%.
For `C[C@H](CS)C(=O)N1CCC[C@H]1C(=O)O` [CAPTOPRIL], the “Mean aortic blood pressure” value (Rattus norvegicus [1]) was 99 mmHg, the inhibition in vivo at 30 mg/kg (Rattus norvegicus [6]) was 69% and the inhibition in vivo at 3 mg/kg (Rattus norvegicus [7]) was 95%.

— ChEMBL document CHEMBL1122140, “Derivatives of the potent angiotensin converting enzyme inhibitor 5(S)-benzamido-4-oxo-6-phenylhexanoyl-L-proline: effect of changes at positions 2 and 5 of the hexanoic acid portion” (J Med Chem, 1982)
